Source: ChEMBL document CHEMBL1144846, “Herkinorin analogues with differential beta-arrestin-2 interactions” (J Med Chem, 2008)
Calls of active or inactive are those of the source. The calls are words filed in the database; no cut-off is given here.

Tests used:
Homo sapiens [1] = species on record: Homo sapiens; assay: Selectivity for human recombinant kappa opioid receptor over human recombinant delta opioid receptor
Mu-type opioid receptor [2] = target: T1, Mu-type opioid receptor (Homo sapiens, UniProt P35372); assay: Displacement of [125I]IOXY from human recombinant mu opioid receptor expressed in CHO cells; assay type: cell-based
T1 sequence (P35372 whole entry): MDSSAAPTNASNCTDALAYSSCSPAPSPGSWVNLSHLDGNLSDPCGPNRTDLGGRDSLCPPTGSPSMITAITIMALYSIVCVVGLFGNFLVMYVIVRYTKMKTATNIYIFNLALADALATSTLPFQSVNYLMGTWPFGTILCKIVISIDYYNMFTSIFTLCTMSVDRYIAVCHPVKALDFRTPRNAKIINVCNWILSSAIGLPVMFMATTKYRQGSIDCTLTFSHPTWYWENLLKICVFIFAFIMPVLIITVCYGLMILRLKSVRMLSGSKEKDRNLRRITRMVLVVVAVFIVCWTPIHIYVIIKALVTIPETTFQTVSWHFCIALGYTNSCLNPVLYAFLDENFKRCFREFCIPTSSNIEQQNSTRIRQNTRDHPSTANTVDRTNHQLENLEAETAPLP

[3] = target: Delta-type opioid receptor (Homo sapiens, UniProt P41143); assay: Displacement of [125I]IOXY from human recombinant delta opioid receptor expressed in CHO cells; assay type: cell-based
Delta-type opioid receptor, sequence (P41143 whole entry): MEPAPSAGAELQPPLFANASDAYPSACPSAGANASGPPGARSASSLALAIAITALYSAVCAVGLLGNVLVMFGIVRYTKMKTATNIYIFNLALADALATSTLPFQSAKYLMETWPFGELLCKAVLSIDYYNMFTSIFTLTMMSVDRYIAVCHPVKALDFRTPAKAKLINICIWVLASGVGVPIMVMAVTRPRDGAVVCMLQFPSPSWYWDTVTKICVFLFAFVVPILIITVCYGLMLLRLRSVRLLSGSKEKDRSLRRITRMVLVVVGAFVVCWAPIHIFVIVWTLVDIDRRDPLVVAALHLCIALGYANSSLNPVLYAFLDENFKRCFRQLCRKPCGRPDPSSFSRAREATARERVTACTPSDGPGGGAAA

Homo sapiens [4] = species on record: Homo sapiens; assay: Selectivity for human recombinant kappa opioid receptor over human recombinant mu opioid receptor
[5] = target: T2, Kappa-type opioid receptor (Homo sapiens, UniProt P41145); assay: Displacement of [125I]IOXY from human recombinant kappa opioid receptor expressed in CHO cells; assay type: cell-based
T2 sequence (P41145 whole entry): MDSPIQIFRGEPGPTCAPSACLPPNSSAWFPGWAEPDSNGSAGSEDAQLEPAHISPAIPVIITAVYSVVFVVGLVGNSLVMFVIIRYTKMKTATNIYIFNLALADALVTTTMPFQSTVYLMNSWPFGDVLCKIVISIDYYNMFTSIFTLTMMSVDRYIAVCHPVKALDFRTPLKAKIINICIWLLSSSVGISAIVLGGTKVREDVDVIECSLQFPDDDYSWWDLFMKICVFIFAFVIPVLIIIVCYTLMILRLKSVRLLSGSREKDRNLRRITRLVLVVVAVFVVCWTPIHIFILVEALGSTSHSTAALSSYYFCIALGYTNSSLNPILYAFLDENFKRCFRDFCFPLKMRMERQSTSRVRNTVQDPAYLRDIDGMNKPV

Mu-type opioid receptor [6] = target: T1, Mu-type opioid receptor; assay: Agonist activity at human recombinant mu opioid receptor expressed in CHO cells by [35S]GTP-gamma-S binding assay relative to DAMGO; assay type: functional, cell-based
Mu-type opioid receptor [7] = target: T1, Mu-type opioid receptor; assay: Agonist activity at human recombinant mu opioid receptor expressed in CHO cells by [35S]GTP-gamma-S binding assay; assay type: functional, cell-based
Mu-type opioid receptor [8] = target: T1, Mu-type opioid receptor; assay: Agonist activity at human mu opioid receptor expressed in CHO cells assessed as increase in ERK phosphorylation after 10 mins; assay type: functional, cell-based
Method in brief: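 CHO cells stably expressing human MOR1 (~800 fmol/mg membrane protein), serum-starved 30 min at 37°C, then treated 10 min, with naloxone present where indicated. Lysates were run on SDS-PAGE and immunoblotted for total ERK1/2, then stripped and reprobed for phospho-ERK (Tyr204), with HRP chemiluminescence detection. Densitometry; at least three experiments in triplicate.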

[9] = target: T2, Kappa-type opioid receptor; assay: Agonist activity at human recombinant kappa opioid receptor expressed in CHO cells by [35S]GTP-gamma-S binding assay; assay type: functional, cell-based
[10] = target: T2, Kappa-type opioid receptor; assay: Agonist activity at human recombinant kappa opioid receptor expressed in CHO cells by [35S]GTPgammaS binding assay relative to (-)-U50,488; assay type: functional, cell-based
Mu-type opioid receptor [11] = target: T1, Mu-type opioid receptor; assay: Agonist activity at mu opioid receptor expressed in HEK293 cells assessed as induction of beta-arrestin-2-GFP plasma membrane translocation at 10 uM after 10 mins; assay type: functional, cell-based
Method in brief: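 HEK-293 cells stably expressing MOR (~1000 fmol/mg membrane protein), or transiently expressing MOR1, were transiently transfected with βarr2-GFP (2 μg), with or without GRK2 (1.5 μg). After 24–36 h at 37°C and 30 min serum starvation, basal images were taken. Drug was then applied at 10 μM for 10 min, with confocal imaging each minute; cells shown at 5 min. At least 3 independent experiments.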

| Structure (SMILES) | Ratio Ki (Homo sapiens [1]) | Ki (Mu-type opioid receptor [2]) | Ki [3] | Ratio Ki (Homo sapiens [4]) | Ki [5] | Emax (Mu-type opioid receptor [6]) | EC50 (Mu-type opioid receptor [7]) | Activity (Mu-type opioid receptor [8]) | EC50 [9] | Emax [10] | Activity (Mu-type opioid receptor [11]) |
| --- | --- | --- | --- | --- | --- | --- | --- | --- | --- | --- | --- |
| COC(=O)[C@@H]1C[C@H](OC(=O)c2ccc3ccccc3c2)C(=O)[C@H]2[C@@]1(C)CC[C@H]1C(=O)O[C@H](c3ccoc3)C[C@]21C | > 2 | 180 nM | > 10000 nM | 0.03 | 5490 nM | – | – | – | – | – | – |
| COC(=O)[C@@H]1C[C@H](OC(=O)c2ccccc2OC)C(=O)[C@H]2[C@@]1(C)CC[C@H]1C(=O)O[C@H](c3ccoc3)C[C@]21C | > 43 | 1640 nM | > 10000 nM | 7 | 230 nM | – | – | – | – | – | – |
| COC(=O)[C@@H]1C[C@H](NS(C)(=O)=O)C(=O)[C@H]2[C@@]1(C)CC[C@H]1C(=O)O[C@H](c3ccoc3)C[C@]21C | > 38 | > 10000 nM | > 10000 nM | > 38 | 260 nM | – | – | – | – | – | – |
| COC(=O)[C@@H]1C[C@H](OC(=O)c2ccc([N+](=O)[O-])cc2)C(=O)[C@H]2[C@@]1(C)CC[C@H]1C(=O)O[C@H](c3ccoc3)C[C@]21C | 0.45 | 260 nM | > 10000 nM | 13 | 570 nM | 46% | 1370 nM | Dose-dependent effect | – | – | – |
| COC(=O)[C@@H]1C[C@H](OC(=O)c2ccccc2Br)C(=O)[C@H]2[C@@]1(C)CC[C@H]1C(=O)O[C@H](c3ccoc3)C[C@]21C | > 100 | – | – | 1.2 | – | – | – | – | – | – | – |
| COC(=O)[C@@H]1C[C@H](OC(=O)c2cccc3ccccc23)C(=O)[C@H]2[C@@]1(C)CC[C@H]1C(=O)O[C@H](c3ccoc3)C[C@]21C | > 24 | > 10000 nM | > 10000 nM | > 24 | 410 nM | – | – | – | – | – | – |
| COC(=O)[C@@H]1C[C@H](SC(=O)c2ccccc2)C(=O)[C@H]2[C@@]1(C)CC[C@H]1C(=O)O[C@H](c3ccoc3)C[C@]21C | 1.4 | 290 nM | 1930 nM | 0.21 | 1410 nM | – | – | – | – | – | – |
| COC(=O)[C@@H]1C[C@H](NS(=O)(=O)c2ccccc2)C(=O)[C@H]2[C@@]1(C)CC[C@H]1C(=O)O[C@H](c3ccoc3)C[C@]21C | > 7 | > 10000 nM | > 10000 nM | > 7 | 1400 nM | – | – | – | – | – | – |
| COC(=O)[C@@H]1C[C@H](OC(=O)c2ccsc2)C(=O)[C@H]2[C@@]1(C)CC[C@H]1C(=O)O[C@H](c3ccoc3)C[C@]21C | 9 | 10 nM | 690 nM | 0.16 | 80 nM | 108% | 690 nM | – | 840 nM | 95% | – |
| COC(=O)[C@@H]1C[C@H](OC(=O)c2cc3ccccc3o2)C(=O)[C@H]2[C@@]1(C)CC[C@H]1C(=O)O[C@H](c3ccoc3)C[C@]21C | 8 | 10 nM | 580 nM | 0.14 | 70 nM | 104% | 1680 nM | – | 1120 nM | 109% | – |
| COC(=O)[C@@H]1C[C@H](O)C(=O)[C@H]2[C@@]1(C)CC[C@H]1C(=O)O[C@H](c3ccoc3)C[C@]21C [SALVINORIN B] | – | > 10000 nM | > 10000 nM | – | – | – | – | – | – | – | – |
| COC(=O)[C@@H]1C[C@H](OC(=O)c2ccc(Br)cc2)C(=O)[C@H]2[C@@]1(C)CC[C@H]1C(=O)O[C@H](c3ccoc3)C[C@]21C | 2 | – | – | 0.01 | – | 108% | 4890 nM | Dose-dependent effect | – | – | – |
| COC(=O)[C@@H]1C[C@H](NC(C)=O)C(=O)[C@H]2[C@@]1(C)CC[C@H]1C(=O)O[C@H](c3ccoc3)C[C@]21C | > 330 | 4180 nM | > 10000 nM | 13 | 30 nM | – | – | – | 120 nM | 108% | – |
| COC(=O)[C@@H]1C[C@H](OC(=O)c2ccccc2[N+](=O)[O-])C(=O)[C@H]2[C@@]1(C)CC[C@H]1C(=O)O[C@H](c3ccoc3)C[C@]21C | > 11 | 7550 nM | > 10000 nM | 8 | 900 nM | – | – | – | – | – | – |
| COC(=O)[C@@H]1C[C@H](OC(=O)c2ccccc2)C(=O)[C@H]2[C@@]1(C)CC[C@H]1C(=O)O[C@H](c3ccoc3)C[C@]21C | 12 | – | – | 0.13 | – | – | – | – | – | – | – |
| COC(=O)[C@@H]1C[C@H](OC(=O)c2cccc(Br)c2)C(=O)[C@H]2[C@@]1(C)CC[C@H]1C(=O)O[C@H](c3ccoc3)C[C@]21C | > 100 | – | – | 1.6 | – | – | – | – | – | – | – |
| COC(=O)[C@@H]1C[C@H](OC(=O)C2CCCCC2)C(=O)[C@H]2[C@@]1(C)CC[C@H]1C(=O)O[C@H](c3ccoc3)C[C@]21C | > 5 | 1030 nM | > 10000 nM | 0.5 | 2010 nM | – | – | – | – | – | – |
| COC(=O)[C@@H]1C[C@H](OC(=O)c2cccs2)C(=O)[C@H]2[C@@]1(C)CC[C@H]1C(=O)O[C@H](c3ccoc3)C[C@]21C | 5 | – | – | 0.04 | – | 95% | 1150 nM | – | – | – | – |
| COC(=O)[C@@H]1C[C@H](OC(=O)c2cccc([N+](=O)[O-])c2)C(=O)[C@H]2[C@@]1(C)CC[C@H]1C(=O)O[C@H](c3ccoc3)C[C@]21C | > 12 | > 10000 nM | > 10000 nM | > 12 | 800 nM | – | – | – | – | – | – |
| COC(=O)[C@@H]1C[C@H](OC(=O)c2cccc(OC)c2)C(=O)[C@H]2[C@@]1(C)CC[C@H]1C(=O)O[C@H](c3ccoc3)C[C@]21C | 2 | 30 nM | 1140 nM | 0.05 | 550 nM | 72% | 1670 nM | – | 3590 nM | 97% | – |
| COC(=O)[C@@H]1C[C@H](OC(=O)c2ccc(OC)cc2)C(=O)[C@H]2[C@@]1(C)CC[C@H]1C(=O)O[C@H](c3ccoc3)C[C@]21C | 3 | 70 nM | 1860 nM | 0.12 | 540 nM | 94% | 830 nM | Dose-dependent effect | 2610 nM | 106% | – |
| COC(=O)[C@@H]1C[C@H](NC(=O)c2ccccc2)C(=O)[C@H]2[C@@]1(C)CC[C@H]1C(=O)O[C@H](c3ccoc3)C[C@]21C | 0.11 | 3.1 nM | 810 nM | 0.0004 | 7430 nM | 134% | 360 nM | Dose-dependent effect | – | – | Active |
